According to ChEMBL document CHEMBL1124921, “Alpha-diketone and alpha-keto ester derivatives of N-protected amino acids and peptides as novel inhibitors of cysteine and serine proteinases” (J Med Chem, 1990):
Where a SMILES comes first, the peptide text is derived from it. The star is where a group is joined. Cbz = O=C(OCc1ccccc1)*

Legend:
[1] = target: Chymotrypsinogen A (Bos taurus, UniProt P00766); assay: Inhibition of alpha-chymotrypsin
Outline: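 Commercial α-chymotrypsin was assayed continuously with N-Suc-Ala-Ala-Pro-Phe-p-nitroanilide as substrate in HEPES buffer instead of Tris. […] Errors under 30%.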

[2] = Inhibition of Calpain; parameters: species or system Gallus gallus
Outline: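 Calpain purified from chicken gizzard, run as a continuous enzyme assay following a previously published method. Apparent dissociation constants Ki were derived for competitive inhibition; errors under 30%.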

Row | Compound | Ki [1] | Ki [2]
1 | CC(C)[C@H](NC(=O)OCc1ccccc1)C(=O)N[C@H](Cc1ccccc1)C(=O)C(F)(F)F | 45 µM | > 180 µM
2 | CC(=O)[C@H](Cc1ccccc1)NC(=O)OCc1ccccc1 |  | > 2000 µM
3 | CC(=O)C(=O)[C@H](Cc1ccccc1)NC(=O)[C@@H](NC(=O)OCc1ccccc1)C(C)C | 0.2 µM | 0.7 µM
4 | CC(C)[C@H](NC(=O)OCc1ccccc1)C(=O)N[C@@H](Cc1ccccc1)C(=O)C(F)(F)F | 2.4 µM | > 180 µM
5 | CC(=O)C(=O)[C@H](Cc1ccccc1)NC(=O)OCc1ccccc1 | 1.2 µM | 250 µM
6 | CCOC(=O)C(=O)[C@H](Cc1ccccc1)NC(=O)[C@@H](NC(=O)OCc1ccccc1)C(C)C | 0.06 µM | 0.6 µM
7 | CC(C)[C@H](NC(=O)OCc1ccccc1)C(=O)N[C@H](C=O)Cc1ccccc1 (Cbz-Val-Phe-aldehyde) | 54 µM | 0.01 µM
8 | O=C(N[C@@H](Cc1ccccc1)C(=O)C(F)F)c1ccccc1 | 7.7 µM | > 1000 µM
9 | O=C[C@H](Cc1ccccc1)NC(=O)OCc1ccccc1 | 360 µM | 3 µM
10 | O=C(N[C@@H](Cc1ccccc1)C(=O)C(F)(F)F)c1ccccc1 | 2.3 µM | > 1000 µM
11 | COC(=O)C(=O)[C@H](Cc1ccccc1)NC(=O)[C@@H](NC(=O)OCc1ccccc1)C(C)C | 0.06 µM | 0.4 µM
12 | COC(=O)C(=O)[C@H](Cc1ccccc1)NC(=O)c1ccccc1 | 0.15 µM | 150 µM
13 | CCOC(=O)C(=O)[C@H](Cc1ccccc1)NC(=O)OCc1ccccc1 | 0.13 µM | 92 µM
14 | O=C[C@H](Cc1ccccc1)NC(=O)c1ccccc1 | 64 µM | 4 µM
